Key:
[1] = Shelf life at room temperature; assay type: physicochemical; settings: solid; measured by NMR, MS, and elemental analysis
[2] = cited from earlier work
[3] = In vitro calcium mineral binding: hydroxyapatite
How it was run: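 Hydroxyapatite (1 mg) was suspended in saline (1 mL). For blocking, the suspension was preincubated overnight with unlabelled agent: pamidronate (27.9 mg, 100 µmol), alendronate or sodium fluoride, matched to each tracer. Radiotracer (~700 kBq) was added and shaken for 1 h at room temperature. After centrifuging at 9677 g for 5 min, supernatant and pellet activities were counted.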

[4] = Dynamic PET-CT imaging, ROI pharmacokinetics in healthy mice; assay type: in vivo, BALB/c mice
[5] = Ex vivo biodistribution by gamma counting; assay type: in vivo, BALB/c mice; settings: 120 min postinjection
How it was run: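 Female BALB/c mice (6-8 weeks, 17-20 g; 5 per tracer) were anaesthetised with isoflurane (2-3% in oxygen) and the radiotracer (100 ± 15 µL, 2.2-16.2 MBq) was injected via a tail-vein cannula. After a 1 h PET scan the mice recovered and were culled at 2 h postinjection. Organs were harvested, weighed and gamma-counted against standards prepared from the injected material, giving %ID/g.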

[6] = In vitro calcium mineral binding: mean across non-HAp calcium minerals; settings: saline, room temperature, 1 h
How it was run: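 Each calcium salt (carbonate, dibasic phosphate, pyrophosphate, β-tricalcium phosphate, oxalate; 1 mg) was suspended in saline (1 mL). Radiotracer (~700 kBq) was added and shaken for 1 h at room temperature. After centrifuging at 9677 g for 5 min, supernatant and pellet activities were counted separately.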

| SMILES | shelf life at room temperature [1] | pKa (amine) [2] | mean binding to HAp ([3]; saline, room temperature, 1 h, non-blocked) [%] | mean blocked binding to HAp ([3]; salt preincubated with excess unlabeled BP or fluoride) [%] | area under the curve from 3-59 min (AUC3-59) ([4]; heart ROI as proxy for blood) [%ID min mL^-1] | knee uptake (ROI image analysis) ([4]; mice, i.v., at 60 min postinjection) [%ID mL^-1] | femur uptake [5] [%ID/g] | mean binding across non-HAp minerals [6] [%] |
| --- | --- | --- | --- | --- | --- | --- | --- | --- |
| NCCC(O)(P(=O)(O)O)P(=O)(O)O [Pamidronate, pamidronate disodium dihydrate] | at least 4485 days | 10.40-13.06 |  |  |  |  |  |  |
| [18F-].[Na+] [[^18F]NaF] |  |  | 88.4 ± 4.6 | 2.2 ± 0.2 | 122.3 ± 5.1 | 54.5 ± 5.1 | 47.1 ± 8.3 | 8.4 ± 4.6 |

Source: publication PMC7611355 (Bioconjugate chemistry, 2020)
